Experimental findings from ChEMBL document CHEMBL4616671, “Identification of N-Phenyl-7H-pyrrolo[2,3-d]pyrimidin-4-amine Derivatives as Novel, Potent, and Selective NF-κB Inducing Kinase (NIK) Inhibitors for the Treatment of Psoriasis” (J Med Chem, 2020) are described below.

Data set [1] deals with Aurora kinase B (Homo sapiens, UniProt Q96GD4). Description: Inhibition of human Aurora B using [H-LRRASLG] as substrate in presence of [gamma33P]ATP by hotspot assay.
The test system of data set [2] is T-cell. Briefly: Antiinflammatory activity in mouse T cells assessed as inhibition of conA-induced induced T cell proliferation at 2 uM incubated for 48 hrs by CCK8 assay relative to control. The format is functional. Background: Formazan colour is commonly taken as a measure of viable cells.
The species named for data set [3] is Homo sapiens. Description: Selectivity ratio of IC50 for human Aurora B to IC50 for human NIK.
Data set [4] is filed under the species Homo sapiens. Description: Selectivity ratio of IC50 for human JAK3 to IC50 for human NIK.
The subject of data set [5] is T-cell. Description: Growth inhibition of mouse T cells at 10 uM after 48 hrs by CCK8 assay. The format is cell-based. The method, boiled down: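 Unstimulated mouse splenic T cells exposed to compound at 10 µM. Growth read by CCK-8 absorbance; […]. Mean ± SD, three independent experiments.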
Data set [6] can be described thus: Elimination half life in human liver microsomes incubated for 10 mins followed by potassium phosphate buffer addition and measured after 5 to 60 mins by LC-MS/MS analysis. The format is ADME, Microsome. The settings on record: read-out: beta t1/2. The method, boiled down:
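Rat, dog, monkey or human liver microsomes pre-incubated with compound at 37 °C for 10 min; reaction started after pre-warming and stopped at 5, 15, 30, 60 min with chilled quench containing tolbutamide and labetalol. No-cofactor control in 100 mM potassium phosphate for 60 min. LC-MS/MS analysis; first-order fit: k = −slope, T1/2 = 0.693/k, CLint = k/microsomal protein concentration.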
In general terms: Microsomes from liver hold many membrane-bound enzymes, among them those of drug oxidation.

Data set [7] is described as follows: Intrinsic hepatic clearance in rat. The format is ADME. The settings on record: in vivo. The method, boiled down: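 Scaled from microsomal intrinsic clearance: CLint,in vitro × microsomal protein per g liver × liver weight per kg body weight.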
Data set [8] in a line: Half life in Sprague-Dawley rat at 1 mg/kg, iv administered as single bolus dose by LC-MS/MS analysis. In kind it is ADME, organism-based. The settings on record: in vivo.
Data set [9] in a line: AUC (0 to infinity) in Sprague-Dawley rat at 10 mg/kg, po administered via gavage by LC-MS/MS analysis. The format is ADME, organism-based. Further details: dose 10 mg/kg, time infinity, route oral. The following applies: in vivo. An outline of the steps: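 Single oral gavage in SD rats, 3 per group, as a suspension in saline with 0.5% CMC-Na and 0.2% Tween 80, 1 mg/mL. Plasma protein-precipitated with ACN containing internal standards, then LC-MS/MS. AUC0-∞ by linear trapezoidal rule, noncompartmental analysis. Mean ± SD of three rats.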

Data set [10] deals with J774. Description: Antiinflammatory activity in mouse J774 cells assessed as reduction in LPS-induced CCL3 mRNA level by SYBR green dye-based quantitative PCR analysis. In kind it is functional, cell-based. An outline of the steps:
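LPS-stimulated J774 macrophages; mRNA quantified by qPCR using 4 µL cDNA plus 16 µL master mix per reaction. Mean ± SD of three biological replicates; significance by two-tailed Student's t-test against the model group.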

For data set [11], the system named is Mus musculus. Description: Protection against IMQ-induced dermatitis in C57 mouse model of psoriasis assessed as reduction in dermal scales at 120 mg/kg, ig administered once daily starting from day 3 post IMQ-challenge and measured 2 days post-last dose of IMQ. The format is functional, organism-based. An outline of the steps:
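C57 mice given 5% imiquimod cream on the back once daily for 7 days; intragastric dosing 60 or 120 mg/kg once daily from day 3 to end, n = 6 per group. Dorsal skin phenotype assessed by imaging.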

For data set [12], the system named is Mus musculus. Briefly: Suppression of IMQ-induced psoriasis in C57 mouse assessed as reduction in spleen index at 120 mg/kg, ig administered once daily starting from day 3 post IMQ-challenge and measured 2 days post-last dose of IMQ. The format is functional, organism-based. The method, boiled down:
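IMQ-induced C57 mice (5% cream daily 7 days; i.g. daily from day 3 at the stated dose, n = 6). Spleen weighed per mouse at end of study.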

Data set [13] has as its system Mus musculus. Description: Suppression of IMQ-induced psoriasis in ig dosed C57 mouse assessed as reduction in serum TNFalpha level administered once daily starting from day 3 post IMQ-challenge and measured 2 days post-last dose of IMQ by ELISA. In kind it is functional, organism-based. An outline of the steps: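 Psoriasis-like dermatitis induced by 5% imiquimod cream on back skin of C57 mice, q.d. for seven days. Oral (i.g.) dosing q.d. at 60 or 120 mg/kg from day 3 to study end, n = 6 per group. At end, blood held at 4 °C for 12 h, then centrifuged. Serum TNFα measured by ELISA. Mean ± SEM.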

The test system of data set [14] is Mus musculus. Briefly: Suppression of epidermal and dermal cell proliferation in C57 mouse model of IMQ-induced psoriasis assessed as reduction in Ki67 expression in back skin psoriatic lesions at 60 mg/kg, ig administered starting from day 3 post IMQ-challenge and measured 2 days post-last dose of IMQ by immunohistochemical analysis relative to control. In kind it is functional. The settings on record: C57, topical. An outline of the steps:
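C57 mice given 5% imiquimod cream on back skin q.d. for seven days. Gavage q.d. at 60 or 120 mg/kg from day 3, n = 6 per group. Back-skin frozen sections (6 µm) stained for Ki67 by IHC. % Ki67+ of total cells quantified and normalized to IMQ-only model group. Two-tailed t-test, mean ± SD.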

The subject of data set [15] is Mus musculus. Description: Suppression of IMQ-induced psoriasis in C57 mouse assessed as reduction in macrophage infiltration in back skin tissue at 60 to 120 mg/kg, ig administered starting from day 3 post IMQ-challenge and measured 2 days post-last dose of IMQ by F4/80 immunofluorescence staining based assay. The format is functional, organism-based. An outline of the steps:
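IMQ-induced C57 mice (5% cream 7 days; 60 or 120 mg/kg i.g. daily from day 3). Frozen back-skin sections, 6 µm, stained with F4/80 antibody, DAPI counterstain, and imaged by confocal microscopy. Significance by two-tailed t-test.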

Data set [16] deals with Mitogen-activated protein kinase kinase kinase 14 (Mus musculus) (UniProt Q9WUL6). Briefly: In vivo inhibition of NIK in po dosed C57 mouse model of IMQ-induced psoriasis assessed as reduction in P52 expression in back skin administered starting from day 3 post IMQ-challenge and measured 2 days post-last dose of IMQ by Western blot analysis. In kind it is functional, organism-based. An outline of the steps:
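IMQ-induced psoriasis in C57 mice, 5% cream daily for 7 days, oral dosing 60 or 120 mg/kg from day 3. Back-skin protein extracts probed by western blot for p100 and p52; band optical density normalized to GAPDH.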
On the technique in general: A western blot detects proteins with antibodies after separation by electrophoresis.

Data set [17] shares this target. Briefly: In vivo inhibition of NIK in C57 mouse model of IMQ-induced psoriasis assessed as reduction in NF-kappaB signalling in back skin by measuring decrease in TNF-alpha mRNA level at 60 to 120 mg/kg, po administered starting from day 3 post IMQ-challenge and measured 2 days post-last dose of IMQ by qPCR analysis. In kind it is functional, organism-based. An outline of the steps: (§1)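 IMQ psoriasis model: 5% imiquimod cream applied to C57 mouse back skin once daily for seven days; oral dosing 60 or 120 mg/kg once daily from day 3, n = 6 per group. Back-skin mRNA measured by qPCR.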

Data set [18] has the same target. Briefly: In vivo inhibition of NIK in C57 mouse model of IMQ-induced psoriasis assessed as reduction in NF-kappaB signalling in back skin by measuring decrease in mRNA IL-6 level at 60 to 120 mg/kg, po administered starting from day 3 post IMQ-challenge and measured 2 days post-last dose of IMQ by qPCR analysis. In kind it is functional, organism-based. The method, boiled down: as §1

What is called IC50 is the point on the concentration scale where inhibition reaches its midpoint. The inhibition is the change of the read-out against control, counted positive when it falls. For orientation: AUC(0-inf) means the area under the concentration-time curve extrapolated to infinity. A higher AUC(0-inf) goes with high exposure. For orientation: inhibition in vivo means the change of the read-out against control, counted positive when it falls.

Active and inactive are the calls of the source. The rule behind the calls is not given here.

Mitogen-activated protein kinase kinase kinase 14 (Mus musculus), sequence (Q9WUL6 whole entry): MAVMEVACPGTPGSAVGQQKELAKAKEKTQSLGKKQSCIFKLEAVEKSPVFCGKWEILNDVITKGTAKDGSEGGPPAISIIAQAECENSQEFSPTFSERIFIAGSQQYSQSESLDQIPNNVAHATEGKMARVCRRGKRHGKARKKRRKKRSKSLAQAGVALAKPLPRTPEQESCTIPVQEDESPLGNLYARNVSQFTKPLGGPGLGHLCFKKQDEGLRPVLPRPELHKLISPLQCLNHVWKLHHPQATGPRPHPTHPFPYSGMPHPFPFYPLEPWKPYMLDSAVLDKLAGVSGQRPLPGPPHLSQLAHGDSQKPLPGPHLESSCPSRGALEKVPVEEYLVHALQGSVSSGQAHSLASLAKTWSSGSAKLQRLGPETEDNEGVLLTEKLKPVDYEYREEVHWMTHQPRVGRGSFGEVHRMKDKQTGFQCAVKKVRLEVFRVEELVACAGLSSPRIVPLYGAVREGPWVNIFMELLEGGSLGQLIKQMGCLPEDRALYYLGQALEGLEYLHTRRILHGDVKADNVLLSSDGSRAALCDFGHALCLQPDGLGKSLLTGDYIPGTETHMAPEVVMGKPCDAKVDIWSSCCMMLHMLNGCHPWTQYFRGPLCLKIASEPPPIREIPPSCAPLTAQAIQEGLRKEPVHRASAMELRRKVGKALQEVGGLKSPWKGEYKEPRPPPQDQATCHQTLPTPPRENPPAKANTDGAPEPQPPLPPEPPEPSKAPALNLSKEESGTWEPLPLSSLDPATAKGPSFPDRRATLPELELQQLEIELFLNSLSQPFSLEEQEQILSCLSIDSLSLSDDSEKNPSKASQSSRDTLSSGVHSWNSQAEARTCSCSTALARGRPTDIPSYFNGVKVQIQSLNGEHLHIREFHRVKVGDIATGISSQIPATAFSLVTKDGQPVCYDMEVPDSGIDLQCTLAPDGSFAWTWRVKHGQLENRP
Aurora kinase B, sequence (Q96GD4 whole entry): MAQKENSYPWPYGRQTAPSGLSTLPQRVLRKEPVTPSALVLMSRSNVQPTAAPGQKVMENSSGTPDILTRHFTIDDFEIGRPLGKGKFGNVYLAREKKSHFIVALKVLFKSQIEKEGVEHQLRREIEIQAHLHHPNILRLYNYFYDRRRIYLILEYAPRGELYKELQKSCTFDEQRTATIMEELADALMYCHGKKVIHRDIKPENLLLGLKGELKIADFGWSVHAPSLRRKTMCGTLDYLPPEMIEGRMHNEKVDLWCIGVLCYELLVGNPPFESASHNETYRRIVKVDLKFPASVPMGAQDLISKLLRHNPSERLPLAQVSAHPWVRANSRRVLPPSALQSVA

For the molecule `CC(O)(C#Cc1ccc(N2CCOCC2)c(Nc2ncnc3[nH]ccc23)c1)c1nccs1` (racemic), the IC50 in data set [1] came to 43.2 nM. Also, the inhibition at 2 µM in data set [2] is 62.3%. Also, the Ratio IC50 in [3] and in data set [4] was 4 to 20 in each case. Further, in data set [5], the Activity entry is given as “Non-Toxic”. The figures for the half-life in data set [6] and in data set [8] were 42.9 min and 56.6 min, respectively. Besides, the CLH in data set [7] is 81 mL/min/kg. In data set [9], this molecule showed an AUC(0-inf) of 2680 ng·h/mL. Also, the result in data set [10] and in data set [11] was Active. In addition, the inhibition entry in data set [12], in data set [15], in data set [17] and in data set [18] was “Active” each time. The inhibition result in data set [13] and in [16] was “Dose-dependent effect” throughout. Moreover, in [14], the inhibition in vivo at 60 mg/kg was 55%.
